Source: ChEMBL document CHEMBL1123373, “9-(2-Deoxy-2-fluoro-beta-D-arabinofuranosyl)guanine: a metabolically stable cytotoxic analogue of 2'-deoxyguanosine” (J Med Chem, 1986)
Calls of active or inactive are those of the source. The calls are words filed in the database; no cut-off is given here.

Columns and labels:
T-cell = assay: Compound was tested for its cytotoxicity against T- cell line; assay type: functional, cell-based; conditions: Homo sapiens
Outline: (§1)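 Cells seeded at 1 × 10^5/mL in RPMI 1640 with 10% fetal calf serum, 2 mM L-glutamine and increasing drug concentrations. Cultured 3 days under 95% air/5% CO2. Viable cells counted microscopically after adding 0.1% erythrocin B, relative to drug-free cultures. Points are mean ± SEM, except the adenosine kinase-deficient mutant, which used duplicates.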

[1] = Compound was tested for its cytotoxicity against MGL-8 B -lymphoblasts; assay type: functional, Homo sapiens; outline: as §1
L1210 [2] = assay: Inhibition of DNA synthesis in L1210 cells by the compound was determined the reduced incorporation of incorporation of [3H]dThd into DNA at concentration of 50 uM; assay type: functional; conditions: Mus musculus
Outline: (§2)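 Cultured L1210 cells exposed to drug at 25, 50 or 100 µM. Label incorporation measured: [3H]dThd into DNA, [5-3H]Urd into RNA, [4,5-3H]L-Leu into protein. Values are percent inhibition of incorporation.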

L1210 [3] = assay: Compound was tested for its ability to inhibit the incorporation of [3H]dThd into DNA at concentration of 100 uM; assay type: functional; conditions: Mus musculus; outline: as §2
B-cell = assay: Compound was tested for its cytotoxicity against B- cell line (Wi-L2 B -lymphoblasts); assay type: functional, cell-based; conditions: Homo sapiens; outline: as §1
L1210 [4] = assay: Effect of compound on macromolecular synthesis in L1210 cells in culture; 8.5-17uM; assay type: functional, cell-based; conditions: Mus musculus
L1210 [5] = assay: Inhibition of RNA synthesis in L1210 cells by the compound was determined the reduced incorporation of [5-3H]-Urd into RNA at the concentration of 100 uM; NI denotes no inhibition; assay type: functional, cell-based; conditions: Mus musculus; outline: as §2
Wild type T- cell line = assay: Compound was tested for its cytotoxicity against wild type T- cell line; assay type: functional, cell-based; conditions: Homo sapiens; outline: as §1
L1210 [6] = assay: Inhibition of DNA synthesis in L1210 cells by the compound was determined the reduced incorporation of incorporation of [3H]dThd into DNA at concentration of 25 uM; assay type: functional; conditions: Mus musculus; outline: as §2
L1210 [7] = assay: Inhibition of protein synthesis in L1210 cells by the compound was determined the reduced incorporation of [4,5-3H]L-Leu into protein; assay type: functional, Mus musculus; outline: as §2

IC50 (L1210 [4]) [nM]	SMILES	IC50 (T-cell) [nM]	IC50 [1] [nM]	inhibition at 50 µM (L1210 [2]) [%]	inhibition at 100 µM (L1210 [3]) [%]	IC50 (B-cell) [nM]	inhibition (L1210 [5])	IC50 (Wild type T- cell line) [nM]	inhibition at 25 µM (L1210 [6]) [%]	Inhibition (L1210 [7]) [%]
	Nc1nc2c(ncn2[C@@H]2O[C@H](CO)[C@@H](O)[C@H]2O)c(=O)[nH]1 [GUANOSINE]	100	7000							
8500	Nc1nc(O)c2ncn([C@@H]3O[C@H](CO)[C@@H](O)[C@@H]3F)c2n1 [F-ARAG]			62	76	~750	inactive	~200	12	17
